We go through seven compounds from ChEMBL document CHEMBL3860066, “β-Sulfonamido Functionalized Aspartate Analogues as Excitatory Amino Acid Transporter Inhibitors: Distinct Subtype Selectivity Profiles Arising from Subtle Structural Differences” (J Med Chem, 2016).

pIC50: −log10 of the molar value.

Assay type in all cases: cell-based
For assay [1], the target named is Excitatory amino acid transporter 1 (Homo sapiens, UniProt P43003). Description: Inhibition of [3H]-D-Asp uptake at human EAAT1 expressed in HEK293 cells measured after 3 mins by TopCount method. Particulars: read-out: IC50. An outline of the steps:
(§1)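 Stably transfected EAAT1-, EAAT2- or EAAT3-HEK293 lines grown in high-glucose GlutaMAX DMEM with 5% dialyzed FBS, penicillin/streptomycin and 1 […] G418. Cells were seeded and reached confluence in 16−24 h, then washed in uptake buffer (HBSS, 20 mM HEPES, 1 mM CaCl₂, 1 mM MgCl₂, pH 7.4). Uptake ran 3 min at room temperature with 100 nM [³H]-D-aspartate plus test compound at varied concentrations. Two ice-cold washes, then scintillation counting. IC₅₀ from concentration−inhibition curves, n = 3−5.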

Assay [2] has as its target Excitatory amino acid transporter 2 (Homo sapiens, UniProt P43004). Description: Inhibition of [3H]-D-Asp uptake at human EAAT2 expressed in HEK293 cells measured after 3 mins by TopCount method. Particulars: for pIC50: read-out: IC50. An outline of the steps:
as §1

The target of assay [3] is T1, Excitatory amino acid transporter 3 (Homo sapiens, UniProt P43005).
T1 sequence (P43005 whole entry): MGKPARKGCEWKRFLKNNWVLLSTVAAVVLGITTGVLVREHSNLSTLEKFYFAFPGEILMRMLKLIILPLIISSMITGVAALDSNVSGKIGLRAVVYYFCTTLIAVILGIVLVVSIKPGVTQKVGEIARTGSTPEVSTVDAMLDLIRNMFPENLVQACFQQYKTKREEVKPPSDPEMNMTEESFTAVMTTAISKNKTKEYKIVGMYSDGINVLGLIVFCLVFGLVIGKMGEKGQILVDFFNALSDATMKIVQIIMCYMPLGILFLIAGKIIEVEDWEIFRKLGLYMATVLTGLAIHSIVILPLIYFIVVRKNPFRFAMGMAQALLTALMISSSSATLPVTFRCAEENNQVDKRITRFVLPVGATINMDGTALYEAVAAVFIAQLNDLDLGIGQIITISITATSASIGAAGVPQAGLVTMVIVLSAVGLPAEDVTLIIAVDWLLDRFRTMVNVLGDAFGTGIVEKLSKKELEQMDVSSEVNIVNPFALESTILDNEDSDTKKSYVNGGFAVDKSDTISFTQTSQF
The assay is described as follows: Inhibition of [3H]-D-Asp uptake at human EAAT3 expressed in HEK293 cells measured after 3 mins by TopCount method. The settings on record: read-out: IC50. An outline of the steps:
as §1

In assay [4] the test system is HEK293. Description: Selectivity ratio of IC50 for human EAAT1 expressed in HEK293 cells to IC50 for human EAAT2 expressed in HEK293 cells.
For assay [5], the system named is HEK293. Description: Selectivity ratio of IC50 for human EAAT3 expressed in HEK293 cells to IC50 for human EAAT2 expressed in HEK293 cells.
Assay [6] relates to HEK293. The assay is described as follows: Selectivity ratio of IC50 for human EAAT2 expressed in HEK293 cells to IC50 for human EAAT1 expressed in HEK293 cells.
Assay [7] deals with HEK293. Description: Selectivity ratio of IC50 for human EAAT3 expressed in HEK293 cells to IC50 for human EAAT1 expressed in HEK293 cells.

Chain of Excitatory amino acid transporter 1 (P43003 whole entry, the tested form may be a part): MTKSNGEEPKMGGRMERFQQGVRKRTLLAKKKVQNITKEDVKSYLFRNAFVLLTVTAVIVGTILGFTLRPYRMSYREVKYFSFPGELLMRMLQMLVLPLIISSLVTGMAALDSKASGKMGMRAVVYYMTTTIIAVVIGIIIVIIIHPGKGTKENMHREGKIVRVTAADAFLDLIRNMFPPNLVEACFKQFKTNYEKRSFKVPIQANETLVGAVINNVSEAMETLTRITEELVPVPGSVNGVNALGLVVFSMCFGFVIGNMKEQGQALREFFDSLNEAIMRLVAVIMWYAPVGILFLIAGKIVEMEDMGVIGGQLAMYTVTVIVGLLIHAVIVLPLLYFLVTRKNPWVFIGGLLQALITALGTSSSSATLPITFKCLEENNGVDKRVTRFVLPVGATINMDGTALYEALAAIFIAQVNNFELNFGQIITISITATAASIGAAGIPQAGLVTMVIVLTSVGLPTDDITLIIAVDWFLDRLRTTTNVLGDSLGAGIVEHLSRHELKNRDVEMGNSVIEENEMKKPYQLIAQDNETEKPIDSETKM
Chain of Excitatory amino acid transporter 2 (P43004 whole entry): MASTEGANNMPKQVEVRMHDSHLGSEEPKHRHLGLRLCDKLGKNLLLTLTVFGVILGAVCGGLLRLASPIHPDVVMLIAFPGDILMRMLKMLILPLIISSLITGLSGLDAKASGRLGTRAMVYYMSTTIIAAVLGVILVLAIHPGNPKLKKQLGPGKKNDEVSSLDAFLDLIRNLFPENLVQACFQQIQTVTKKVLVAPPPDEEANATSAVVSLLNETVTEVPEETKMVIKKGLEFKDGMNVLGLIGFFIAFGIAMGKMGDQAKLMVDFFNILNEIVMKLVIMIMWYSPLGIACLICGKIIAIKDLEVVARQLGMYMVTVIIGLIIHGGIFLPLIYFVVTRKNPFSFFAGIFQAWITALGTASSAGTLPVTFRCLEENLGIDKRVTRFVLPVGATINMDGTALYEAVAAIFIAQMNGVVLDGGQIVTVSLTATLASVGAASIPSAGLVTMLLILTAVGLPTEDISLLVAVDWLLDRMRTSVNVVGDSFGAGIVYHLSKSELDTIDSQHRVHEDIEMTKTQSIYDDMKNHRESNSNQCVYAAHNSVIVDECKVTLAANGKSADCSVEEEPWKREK

Turning to `N[C@H](C(=O)O)C(NS(=O)(=O)c1cccc(C(F)(F)F)c1)C(=O)O` (mixture of isomers), the pIC50 (as a rule, the negative decadic logarithm of the IC50, by convention in mol/L) was 4.00 in assay [1], 5.55 in assay [2] and 3.82 in assay [3]. In addition, the figures for the Ratio IC50 in the assay with HEK293 [4] and in the assay on HEK293 [5] were 30 and 50, respectively.
Take `N[C@H](C(=O)O)C(NS(=O)(=O)c1ccc(F)c(F)c1)C(=O)O` (mixture of isomers): the pIC50 in assay [1] is 6.10; in assay [2] it was 4.96; in assay [3], 5.13. In assay [2] (read-out: pIC50 (converted)), the IC50 is 1.1 µM. Besides, the Ratio IC50 was 14 with HEK293 [6] and 9 in the assay on HEK293 [7].
As for `Cc1cc(C)cc(S(=O)(=O)NC(C(=O)O)[C@H](N)C(=O)O)c1` (mixture of isomers), the values for the pIC50 in assay [1], in assay [2] and in assay [3] were 4.20, 4.96 and 4.00, respectively. Besides, the Ratio IC50 with HEK293 [4] and with HEK293 [5] was 5 to 9 each time.
Regarding `N[C@H](C(=O)O)C(NS(=O)(=O)c1cc(F)c(F)cc1F)C(=O)O` (mixture of isomers), the pIC50 is 5.60 in assay [1], 4.66 in assay [2] and 5.00 in assay [3]. Also, the values for the Ratio IC50 in the assay on HEK293 [6] and in the assay with HEK293 [7] were 9 and 4, respectively.
Take `N[C@H](C(=O)O)C(NS(=O)(=O)c1ccc(-c2ccccc2)cc1)C(=O)O` (mixture of isomers): the results for the negative logarithm of the IC50 (pIC50) in assay [1], in assay [2] and in assay [3] were 5.64, 6.30 and 4.70, respectively. Moreover, the Ratio IC50 in the assay with HEK293 [5] and with HEK293 [7] was 10 to 40 each time.
As for `N[C@H](C(=O)O)C(NS(=O)(=O)c1cccc2ccccc12)C(=O)O` (mixture of isomers), the pIC50 was 4.19 in assay [1], 4.85 in assay [2] and 4.20 in assay [3]. The Ratio IC50 with HEK293 [4] and in the assay on HEK293 [5] was 5 each time.
`N[C@H](C(=O)O)C(NS(=O)(=O)c1c(F)c(F)c(F)c(F)c1F)C(=O)O` (single isomer, unassigned; diastereomer 2): the Ratio IC50 with HEK293 [6] was found to be 6; in the assay on HEK293 [7], 10.
